Among the data in ChEMBL document CHEMBL1138488, “Synthesis and biological evaluation of 3,3-difluoropyridine-2,4(1H,3H)-dione and 3-deaza-3-fluorouracil base and nucleoside derivatives” (J Med Chem, 2009) are Activity and CC50 values, retold here.

Usually CC50 stands for the concentration that lowers cell viability or growth by half.

Data set [1] has as its system Moloney murine sarcoma virus. In words: Antiviral activity against Moloney sarcoma virus replication infected in mouse […] cells assessed as virus-induced transformation of cells at <=100 uM measured on day 6 postinfection. The format is functional, organism-based. The method in brief: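 Murine C3H/3T3 embryo fibroblasts were grown to confluency and infected with Moloney murine sarcoma virus at 75 focus-forming units. Compound concentrations were then added, and virus-induced transformation was examined microscopically at day 6 postinfection.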

Data set [2] relates to Human immunodeficiency virus 2. In words: Antiviral activity against HIV2 ROD replication in human CEM cells assessed as virus-induced giant cell formation at <=100 uM after 4 days. The format is functional, organism-based. The settings on record: CCRF-CEM. In short, it runs like this: (§1)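 CEM cells (~3 × 10⁵ cells/cm³) were infected with 100 CCID₅₀/mL of HIV-1(III_B) or HIV-2(ROD) and seeded into wells containing compound dilutions. After 4 days at 37 °C, virus-induced giant cell formation was examined microscopically.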

The nature of data set [3]: Cytostatic activity against human Molt4/C8 cells at <=500 uM after 3 days by Coulter counting analysis. The data set is classed as ADME, cell-based. The settings on record: molt-4, 72 h. In short, it runs like this: (§2)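 Molt4/C8 or CEM lymphocytes were seeded at 75000 cells per well with varying compound concentrations. Viable cells were counted by Coulter counter after 3 days. CC₅₀ is the concentration inhibiting cell proliferation by 50%.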

Data set [4] deals with Human alphaherpesvirus 1. In words: Antiviral activity against acyclovir-resistant […] kinase-deficient HSV1 KOS infected in HEL cells assessed as virus-induced cytopathic effect at <=100 uM. The data set is classed as functional, organism-based. A general note: Cytopathic effects are the visible damage that an infection or toxin causes in cultured cells.
In data set [5] the test system is Human betaherpesvirus 5. In words: Antiviral activity against HCMV Davis infected in HEL cells assessed as inhibition of virus-induced cytopathic effect at <=100 uM. The data set is classed as functional, organism-based. In short, it runs like this: (§3)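 Confluent cell monolayers were inoculated with 100 CCID₅₀ of virus, and virus was adsorbed for 1 h. Residual virus was then removed and cells were incubated with serial compound concentrations ([…], ... µM). Cytopathicity was scored once it reached completion in untreated virus-infected control cultures.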

For the next data set, the system named is L1210. In words: Cytostatic activity against mouse L1210 cells at <=500 uM after 2 days by Coulter counting analysis. Conditions: l1210, 48 h. The data set is classed as ADME, cell-based. The method in brief:
(§4)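 Murine leukemia L1210 cells were seeded at 50000 cells per well with varying compound concentrations. Viable cell number was counted by Coulter counter after 2 days.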

In data set [6] the test system is Human alphaherpesvirus 3. The data set is described as follows: Antiviral activity against thymidine kinase expressing Varicella zoster virus Oka infected in human HEL cells assessed as inhibition of virus-induced cytopathic effect at <=100 uM. The format is functional, organism-based. In short, it runs like this:
as §3

In a further data set the test system is Vaccinia virus. The data set is described as follows: Antiviral activity against Vaccinia virus infected in HEL cells assessed as inhibition of virus-induced cytopathic effect at <=100 uM. The data set is classed as functional, organism-based. The settings on record: Orthopoxvirus vaccinia.
The subject of data set [7] is Human alphaherpesvirus 1. The data set is described as follows: Antiviral activity against HSV1 KOS infected in HEL cells assessed as virus-induced cytopathic effect at <=100 uM. The format is functional, organism-based.
Data set [8] relates to Human betaherpesvirus 5. The data set is described as follows: Antiviral activity against HCMV AD169 infected in HEL cells assessed as inhibition of virus-induced cytopathic effect at <=100 uM. The format is functional, organism-based. The method in brief: as §3
For data set [9], the system named is Vesicular stomatitis virus. In words: Antiviral activity against Vesicular stomatitis virus infected in HEL cells assessed as inhibition of virus-induced cytopathic effect at <=100 uM. The format is functional, organism-based.
The subject of the next data set is CCRF-CEM. The data set is described as follows: Cytostatic activity against human CEM cells at <=500 uM after 3 days by Coulter counting analysis. The data set is classed as cell-based. Conditions: 72 h. In short, it runs like this:
as §2

The subject of data set [10] is Human immunodeficiency virus 1. The data set is described as follows: Antiviral activity against HIV1 3B replication in human CEM cells assessed as virus-induced giant cell formation at <=100 uM after 4 days. The settings on record: CCRF-CEM. The format is functional, organism-based. The method in brief:
as §1

For a further data set, the system named is Human respirovirus 3. The data set is described as follows: Antiviral activity against Parainfluenza virus type 3 infected in african green monkey Vero cells assessed as inhibition of virus-induced cytopathic effect at <=100 uM. The data set is classed as functional, organism-based. The method in brief:
as §3

In data set [11] the test system is Human alphaherpesvirus 3. The data set is described as follows: Antiviral activity against thymidine kinase deficient Varicella zoster virus 07/1 infected in human HEL cells assessed as inhibition of virus-induced cytopathic effect at <=100 uM. The data set is classed as functional, organism-based. In short, it runs like this:
as §3

Data set [12] deals with Mammalian orthoreovirus 3. The data set is described as follows: Antiviral activity against Reovirus 3 infected in african green monkey Vero cells assessed as inhibition of virus-induced cytopathic effect at <=100 uM. The data set is classed as functional, organism-based.
Another data set relates to Coxsackievirus B4. In words: Antiviral activity against Coxsackievirus B4 infected in human HeLa cells assessed as inhibition of virus-induced cytopathic effect at <=100 uM. The format is functional, organism-based. The method in brief: as §3
The subject of a further data set is Human alphaherpesvirus 2. In words: Antiviral activity against HSV2 strain G infected in HEL cells assessed as virus-induced cytopathic effect at <=100 uM. The format is functional, organism-based.
A further data set has as its system Punta Toro virus. In words: Antiviral activity against Punta Toro virus infected in african green monkey Vero cells assessed as inhibition of virus-induced cytopathic effect at <=100 uM. The format is functional, organism-based. The method in brief:
as §3

The test system of data set [13] is Vesicular stomatitis virus. The data set is described as follows: Antiviral activity against Vesicular stomatitis virus infected in human HeLa cells assessed as inhibition of virus-induced cytopathic effect at <=100 uM. The format is functional, organism-based.
Data set [14] has as its system Respiratory syncytial virus. In words: Antiviral activity against Respiratory syncytial virus infected in human HeLa cells assessed as inhibition of virus-induced cytopathic effect at <=100 uM. The data set is classed as functional, organism-based. The method in brief: as §3
The subject of the next data set is Sindbis virus. The data set is described as follows: Antiviral activity against Sindbis virus infected in african green monkey Vero cells assessed as inhibition of virus-induced cytopathic effect at <=100 uM. The format is functional, organism-based. In short, it runs like this: as §3
Data set [15] is described as follows: Cytostatic activity against human CEM cells after 3 days by Coulter counting analysis. The data set is classed as cell-based, CCRF-CEM. The method in brief: as §2
A short description of data set [16]: Cytostatic activity against mouse L1210 cells after 2 days by Coulter counting analysis. The format is ADME, cell-based. The method in brief: as §4
Data set [17] in a line: Cytostatic activity against human Molt4/C8 cells after 3 days by Coulter counting analysis. The format is ADME, cell-based, MOLT-4. In short, it runs like this: as §2

Active and inactive are the calls of the source. The rule behind the calls is not given here.

`NC(=O)Cc1ccn([C@@H]2O[C@H](CO)[C@@H](O)[C@H]2O)c(=O)c1F`: the result (in [1]; in [2]; in the data set on Human alphaherpesvirus 1 [4]; with Human betaherpesvirus 5 [5]; with Human alphaherpesvirus 3 [6]; in the data set with Vaccinia virus) was inactive. Further, the result (with Human alphaherpesvirus 1 [7]; with Human betaherpesvirus 5 [8]; in data set [9]; in data set [10]; in the data set on Human respirovirus 3; in the data set on Human alphaherpesvirus 3 [11]) was inactive. Besides, the result (in [12]; with Coxsackievirus B4; in the data set on Human alphaherpesvirus 2; in the data set on Punta Toro virus; in data set [13]; in data set [14]) was inactive. In addition, the outcome with Sindbis virus was inactive. The Activity result (in data set [3]; in the data set on L1210; in the data set with CCRF-CEM) was “Not Active” throughout.

For the molecule `C#CC1(O)C=CN([C@@H]2O[C@H](CO)[C@@H](O)[C@H]2O)C(=O)C1(F)F` (stereo not given in full), the outcome (in data set [1]; in [2]; with Human alphaherpesvirus 1 [4]; in the data set on Human betaherpesvirus 5 [5]; with Human alphaherpesvirus 3 [6]; in the data set with Vaccinia virus) was inactive. Further, the outcome (in the data set with Human alphaherpesvirus 1 [7]; in the data set on Human betaherpesvirus 5 [8]; in data set [9]; in [10]; in the data set on Human respirovirus 3; in the data set with Human alphaherpesvirus 3 [11]) was inactive. Besides, the outcome (in data set [12]; in the data set on Coxsackievirus B4; in the data set with Human alphaherpesvirus 2; with Punta Toro virus; in [13]; in data set [14]) was inactive. For the same molecule, the result with Sindbis virus was inactive. Besides, the Activity result (in [3]; in the data set with L1210; in the data set with CCRF-CEM) was “Not Active” throughout.

Consider `NC(=O)Cc1ccn([C@@H]2O[C@H](CO)[C@@H](O)[C@@H]2O)c(=O)c1F`, for which the result (in data set [1]; in data set [2]; in the data set on Human alphaherpesvirus 1 [4]; with Human betaherpesvirus 5 [5]; in the data set with Human alphaherpesvirus 3 [6]; with Vaccinia virus) was inactive. The outcome (in the data set with Human alphaherpesvirus 1 [7]; with Human betaherpesvirus 5 [8]; in data set [9]; in data set [10]; with Human respirovirus 3; with Human alphaherpesvirus 3 [11]) was inactive. Besides, the outcome (in [12]; in the data set on Coxsackievirus B4; in the data set with Human alphaherpesvirus 2; with Punta Toro virus; in [13]; in [14]) was inactive. The result in the data set with Sindbis virus was inactive. Further, the Activity entry (in data set [3]; with L1210; in the data set on CCRF-CEM) was “Not Active” throughout.

As for `O=c1c(F)c(O)ccn1[C@@H]1O[C@H](CO)[C@@H](O)[C@H]1O`, the result (in data set [1]; in [2]; in the data set with Human alphaherpesvirus 1 [4]; with Human betaherpesvirus 5 [5]; in the data set with Human alphaherpesvirus 3 [6]; in the data set with Vaccinia virus) was inactive. Besides, the outcome (in the data set on Human alphaherpesvirus 1 [7]; in the data set with Human betaherpesvirus 5 [8]; in data set [9]; in data set [10]; in the data set on Human respirovirus 3; in the data set with Human alphaherpesvirus 3 [11]) was inactive. In addition, the outcome (in data set [12]; with Coxsackievirus B4; in the data set with Human alphaherpesvirus 2; with Punta Toro virus; in data set [13]; in data set [14]) was inactive. Further, the outcome with Sindbis virus was inactive. The Activity entry (in [3]; with L1210; with CCRF-CEM) was “Not Active” in each case. Besides, the values for the 50% cytotoxic concentration (CC50) at 72 h in data set [15] and in data set [17] were 9.6 µM and 4.4 µM, respectively. Also, the CC50 at 48 h in [16] turned out to be 6.7 µM.

Consider `O=C1N([C@@H]2O[C@H](CO)[C@@H](O)[C@H]2O)C=CC(O)(c2ccccc2)C1(F)F` (stereo not given in full), for which the outcome (in data set [1]; in data set [2]; in the data set on Human alphaherpesvirus 1 [4]; with Human betaherpesvirus 5 [5]; in the data set on Human alphaherpesvirus 3 [6]; with Vaccinia virus) was inactive. The outcome (in the data set on Human alphaherpesvirus 1 [7]; in the data set with Human betaherpesvirus 5 [8]; in data set [9]; in [10]; in the data set with Human respirovirus 3; in the data set with Human alphaherpesvirus 3 [11]) was inactive. The result (in data set [12]; in the data set with Coxsackievirus B4; in the data set on Human alphaherpesvirus 2; in the data set on Punta Toro virus; in data set [13]; in [14]) was inactive. In the data set with Sindbis virus, the outcome was inactive. The Activity entry (in data set [3]; with L1210; in the data set with CCRF-CEM) was “Not Active” each time.

As to `O=C1N([C@H]2C[C@H](O)[C@@H](CO)O2)C=CC(O)(c2ccccc2)C1(F)F` (stereo not given in full), the outcome (in data set [1]; in [2]; with Human alphaherpesvirus 1 [4]; in the data set on Human betaherpesvirus 5 [5]; with Human alphaherpesvirus 3 [6]; with Vaccinia virus) was inactive. Moreover, the result (with Human alphaherpesvirus 1 [7]; in the data set with Human betaherpesvirus 5 [8]; in data set [9]; in [10]; with Human respirovirus 3; in the data set with Human alphaherpesvirus 3 [11]) was inactive. The result (in data set [12]; in the data set on Coxsackievirus B4; in the data set on Human alphaherpesvirus 2; with Punta Toro virus; in data set [13]; in data set [14]) was inactive. In addition, in the data set with Sindbis virus, the result was inactive. For the same molecule, the Activity result (in [3]; in the data set with L1210; with CCRF-CEM) was “Not Active” throughout.
